NR2E3 ag-1: inhibitors of NR2E3-RetCOR corepressor binding, primary screen, NR2E3 agonist project, biochemical, TR-FRET, GST-NR2E3, biotin-RetCOR; Photoreceptor-specific nuclear receptor (Homo sapiens), Q9Y5X4; 1536-well; inhibition of corepressor binding, % at 4.78 µM; 320,000 compounds, 0.12% hits; AID 2300, 2010;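 active = percent inhibition above the cutoff of mean plus 3 SD of all tested compounds, set per screening campaign, cut at about 20% in these data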;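 also: 0% = DMSO wells and 100% = biotin wells as full block of FRET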
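System: GST-tagged NR2E3 plus biotinylated RetCOR corepressor; Buffer or medium: pH 7.5 Tris-based buffer; Probe or stimulus: RetCOR corepressor, biotinylated, 7 nM; Doses: compound at 4.8 µM, single dose; Schedule: 5 h incubation at 4 °C; Technique: time-resolved FRET; Evaluation: percent inhibition of TR-FRET ratio; Replication: one well per compound, singlicate testing.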
DAX1 inh-1: DAX1 (NR0B1) inhibitors on StAR promoter, primary screen, cell-based, luminescence, SF-1 (NR5A1), full-length DAX-1; HEK293T StAR-luciferase reporter, SF-1/DAX-1 repression relief; inhibition, % at 6.8 µM; 370,000 compounds, 1.1% hits;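 active = inhibition above the mean over all tested compounds plus 3 SD, cut at about 3.6% in these data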;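 also: 0% = DAX-1 cells with DMSO and 100% = cells lacking DAX-1 with DMSO; higher inhibition means more luminescence from relief of DAX-1 repression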
JMJD2C inh: inhibitors of GASC-1 histone demethylase, primary screen, biochemical, fluorescence, DELFIA europium; AID 2099, 2009; 330,000 compounds, 0.069% hits; GST-JMJD2C(1-420) H3K9me3 demethylation; inhibition, % at 2.35 µM; Lysine-specific demethylase 4C (Homo sapiens), Q9H3R0;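 active = more than half of a compound's replicate wells show inhibition beyond 50%, single wells judged on their own value; inconclusive = some, but no more than half, of replicates pass 50% inhibition; inactive = no replicate passes 50% inhibition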;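 also: signal counts dimethyl H3K9 product captured on neutravidin plate; 0% = median of DMSO wells and 100% = 0.3 times that DMSO median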
Target sequence (Q9H3R0 1-420 limits assumed): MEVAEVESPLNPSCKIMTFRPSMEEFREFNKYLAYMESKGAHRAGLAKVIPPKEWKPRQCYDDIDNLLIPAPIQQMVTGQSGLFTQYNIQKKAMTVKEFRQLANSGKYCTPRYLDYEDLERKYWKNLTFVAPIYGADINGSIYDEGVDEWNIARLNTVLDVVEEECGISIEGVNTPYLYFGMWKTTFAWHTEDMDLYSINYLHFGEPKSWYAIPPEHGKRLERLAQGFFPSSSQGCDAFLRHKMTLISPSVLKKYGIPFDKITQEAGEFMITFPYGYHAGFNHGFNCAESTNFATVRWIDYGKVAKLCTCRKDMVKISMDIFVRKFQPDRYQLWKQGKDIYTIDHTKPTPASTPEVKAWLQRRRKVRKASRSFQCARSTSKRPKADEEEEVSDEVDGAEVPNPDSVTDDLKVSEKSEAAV
DAX1 inh-2: DAX1 (NR0B1) inhibitors, primary screen, cell-based, HEK293, Gal4-DAX1, luciferase luminescence; HEK293 Gal4-DAX1 luciferase reporter; inhibition, % at 6.75 µM; 340,000 compounds, 0.99% hits; AID 504766, 2011;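 active = inhibition above the mean over all tested compounds plus 3 SD, cut at about 4.2% in these data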;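 also: 0% = DAX1-transfected cells with DMSO and 100% = empty-vector control cells with DMSO; inhibition shows as a rise in luminescence from relieved DAX1 repression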
Target sequence (P51843 207-470 limits assumed): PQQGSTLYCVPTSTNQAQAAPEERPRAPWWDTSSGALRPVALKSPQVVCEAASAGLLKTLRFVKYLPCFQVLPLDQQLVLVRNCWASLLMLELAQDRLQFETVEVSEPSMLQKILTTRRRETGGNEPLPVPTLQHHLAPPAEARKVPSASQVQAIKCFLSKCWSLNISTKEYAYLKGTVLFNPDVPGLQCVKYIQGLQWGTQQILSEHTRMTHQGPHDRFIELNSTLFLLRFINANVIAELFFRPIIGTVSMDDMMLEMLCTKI
NR2E3 ag-2: NR2E3 agonists in two-hybrid cells, primary screen, cell-based, luminescence, CHO-S, Gal4-NCOR/VP16-NR2E3; AID 602229, 2012; 360,000 compounds, 0.35% hits; inhibition of corepressor binding, % at 3.98 µM; luciferase; Photoreceptor-specific nuclear receptor (Homo sapiens), Q9Y5X4;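 active = inhibition above the mean of all tested compounds plus 3 SD, cut at about 70% in these data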;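 also: 0% = DMSO with NR2E3 transfected cells and 100% = cells lacking NR2E3 construct; higher means lower luciferase signal from less NR2E3 corepressor binding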
SMARCA2 activ: SMARCA2 (BRM) function activators, primary screen, cell-based, luminescence, high throughput; MG213 cells, MMTV-luciferase reporter, dexamethasone, overnight; activation, % at 9.1 µM; 370,000 compounds, 1% hits; AID 652017, 2013; in the data active = activation above about 7.8%;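 also: 0% = vehicle wells and 100% = reference activator wells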
SMARCA2 act conf: SMARCA2 (BRM) function activators, confirmation, cell-based, luminescence, triplicate; shares compounds with SMARCA2 activ; MG213 cells, MMTV-luciferase with dexamethasone, overnight; MG213 cells expressing E1A, Rb sequestered; DMSO wells 0%, reference activator 100%; activation, % at 9.1 µM; 3,500 compounds, 30% hits;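 active = activation above its plate's cutoff, the mean activation of tested wells plus 3 SD, cut at about 7.9% in these data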
GAL4-VP16 Luc: GAL4-VP16 luciferase reporter activation, counter-screen for SMARCA2 (BRM) activator project, cell-based, pG5luc, luminescence, high throughput. shares compounds with SMARCA2 activ. HEK293 GAL4-VP16 pG5luc reporter; scaled: DMSO wells 0%, SAHA wells 100%. activation, % at 9.1 µM. 3,500 compounds, 41% hits. AID 686939, 2013;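 active = activation above the solvent-only control well mean plus 3 SD, averaged across control plates, cut at about 5.2% in these data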
Starred values were filed as active, the others as inactive; ? = inconclusive; · = not tested or not shown. Shown are actives, neighbours in structure and some others; about 3.2% of the full set was active somewhere.

SMILES	NR2E3 ag-1	DAX1 inh-1	JMJD2C inh	DAX1 inh-2	NR2E3 ag-2	SMARCA2 activ	SMARCA2 act conf	GAL4-VP16 Luc
Cc1ccccc1C(=O)N(C)[C@H]1C[C@H]2c3[nH]c4c(-c5ccccc5)cccc4c3CCN2C[C@H]1[C@H](C)O	·	-2	·	·	·	-3	·	·
CN1C(=O)C[C@@](C#N)(C(=O)NCc2ccccc2)[C@H]1c1ccccc1	·	0	·	·	·	-1	·	·
O=C(c1[nH]ncc1-c1cccc(Br)c1)C1CO1 (stereo not drawn)	-1	-1	13	0	16	11*	12*	0
COc1cccc(-c2nc(-c3ccccc3)no2)c1	-4	3.8*	-9	4	-161	8.8*	8.4*	14*
CC(C)C[C@H]1COc2cccc(F)c2S(=O)(=O)N1Cc1cn(Cc2ccco2)nn1	·	0	·	·	·	0	·	·
COc1ccc(-n2c(SCC(=O)NNC(=S)Nc3ccc(C)cc3)nnc2-c2ccccc2)cc1	·	-2	·	·	·	-1	·	·
Cc1cc(NC(=O)c2ccc([N+](=O)[O-])o2)ccc1NC(=O)c1ccco1	·	-3	-14	-3	27	10*	18*	2
Cc1cc2oc3cc(NCCC4CCCN4C)ccc3c(=O)c2cc1C (stereo not drawn)	3	1	18	2	-69	8.8*	21*	8.7*
CCS(=O)(=O)Nc1ccc2c(c1)C(=O)N(C)[C@@H]1CC[C@H](CC(=O)NCCOC)O[C@H]1CO2	·	0	·	·	·	-1	·	·
O=C(Nc1c(-c2ccc(C(F)(F)F)cc2)nc2ncccn12)c1ccccc1	·	-1	·	·	·	-2	·	·
O=C(NCc1ccccc1)C(=O)Nc1cccc(C(=O)O)c1	0	2	0	-4	-69	13*	10*	11*
O=C(Oc1ccccc1C(=O)N1CCOCC1)c1ccccc1	2	0	6	-1	-17	8.0*	0	0
C[C@H](O)[C@@H]1CN2CCc3c([nH]c4ccccc34)[C@@H]2C[C@@H]1N(C)CC1CCCCC1	·	0	·	·	·	-3	·	·
COc1ccc(/C=C/C(=O)NC(=S)Nc2ccc(S(=O)(=O)Nc3nccnc3OC)cc2)cc1	-3	0	1	-1	-43	13*	1	1
CC(=O)Nc1ccc2nc(NC(=O)c3cccs3)sc2c1	6	4.2*	-2	3	-101	9.1*	8.7*	9.8*
CCOc1ccc(-n2c(SCC(=O)Nc3ccccc3-c3ccccc3)nnc2-c2ccccc2)cc1	·	-2	·	·	·	-4	·	·
C=CCN(CC#CC(=C)C)Cc1ccccc1	·	0	·	·	·	-3	·	·
CN(CCO)C1CN(Cc2cn(Cc3ccccc3F)nn2)S(=O)(=O)C1 (stereo not drawn)	·	0	·	·	·	0	·	·
CCc1cccc2c(C(C)c3ccccc3O)c[nH]c12 (stereo not drawn)	·	0	·	·	·	-5	·	·
CC(=O)c1ccc(OCCCC(=O)OCc2nnc(-c3ccc(Cl)cc3)o2)cc1	-1	0	-2	0	-5	8.3*	8.4*	0
COc1ccc(NC(=O)C2Cc3c(-c4ccncc4)ccnc3O2)cc1OC (stereo not drawn)	·	0	·	·	-6	-7	·	·
O=C(Cn1nc(-c2ccccc2)ccc1=O)NCCc1cccc(F)c1	·	-1	·	·	·	-1	·	·
O=C(Nc1ccc2c(c1)OCO2)c1cccs1	1	3	2	1	-97	10*	12*	9.6*
Cc1cc(Cl)c2oc(C(=O)NCCC3CCCCO3)c(C)c2c1 (stereo not drawn)	1	3	1	1	-90	8.9*	3	5
O=C(CCCc1ccncc1)c1ccccc1	·	1	·	3	-121	8.2*	3	6.9*
SMILES	NR2E3 ag-1	DAX1 inh-1	JMJD2C inh	DAX1 inh-2	NR2E3 ag-2	SMARCA2 activ	SMARCA2 act conf	GAL4-VP16 Luc
O=S1(=O)c2c(cccc2N2CCSCC2)Oc2ccccc2CN1Cc1cn(Cc2cccc(F)c2)nn1	·	-2	·	·	·	0	·	·
COc1ccc(S(=O)(=O)N2CCCCC2)cc1NC(=O)c1ccccc1	0	2	8	1	13	-2	·	·
COc1cc(C(=O)Nc2ccc3c(c2)OCO3)ccc1OCc1c(C)noc1C	2	-1	9	0	-18	8.4*	6	0
COc1cccc(-c2noc(-c3cccs3)n2)c1	1	4.0*	-2	2	-164	9.5*	8.0*	13*
Cc1ccccc1N(C)C(=O)C1CCCN1S(=O)(=O)c1cccc2cccnc12 (stereo not drawn)	·	1	·	·	·	-3	·	·
COc1ccc(CCNc2nc3ccccc3n3nnnc23)cc1OC	0	-1	-3	4	-88	18*	4	2
CC(C)C[C@@H]1COc2cc(Br)ccc2S(=O)(=O)N1Cc1cn(Cc2ccc(C(F)(F)F)cc2)nn1	·	0	·	·	·	3	·	·
O=C(COc1ccccc1Cl)NCCc1ccc2c(c1)OCCO2	4	1	2	0	-5	11*	4	1
O=C(/C=C/c1ccccc1[N+](=O)[O-])OCC(=O)c1ccccc1	-1	-1	·	0	1	10*	8.0*	2
C=C(C)C(=O)Oc1ccc(N2C(=O)CCC2=O)cc1	-1	-1	-2	1	-4	1	·	·
CCn1c(O)c(N=Nc2ccc(Cl)c(C(=O)O)c2)c2ccccc21	-1	0	-2	0	33	11*	-4	1
COC(=O)[C@]12C[C@H](CC(=O)NCCCCc3ccccc3)C(=O)N(Cc3ccc(Cl)cc3Cl)C1=C[C@H](C1CCCC1)O[C@@H]2C	·	-1	·	·	·	-2	·	·
O=C(O)C1CCCCC1C(=O)Nc1ccc(-c2ccccc2)cc1 (stereo not drawn)	0	-1	-3	1	9	12*	1	-1
O=c1[nH]c2ccccc2nc1-c1cccs1	-3	1	2	0	-55	8.2*	8.6*	4
Cc1ccc2c(c1)sc1nc(=O)n(-c3ccccc3)c(=O)n12	7	2	-10	3	-52	12*	8.4*	12*

Assay outcomes deposited in PubChem BioAssay by several laboratories.
